Data reported in ChEMBL document CHEMBL5352477, “Isoform selectivities of novel 4-hydroxycoumarin imines as inhibitors of myosin II” (Eur J Med Chem, 2023).
Converted amounts (≈) assume the structure as drawn. The source made the active and inactive calls. The rule behind the calls is not given here.

Assays:
[1] = test system: COS-7; assay: Inhibition of Non-muscle myosin IIB in African green monkey COS-7 cells assessed as inhibition of cytokinesis by measuring increase in nuclei to cell ratio (N/C) at 40 uM incubated for 24 hrs by fluorescein-diacetate, Hoechst 33342 and propidium iodide staining based fluorescence microscopy relative to control; conditions: Chlorocebus aethiops
Summary of the method: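 COS-7 cells (4,000/well) preincubated 24 h at 37 °C in 5% CO2, then exposed 24 h to 40 μM compound, final 1% DMSO. Media and 1% DMSO served as negative controls; para-aminoblebbistatin 20 μM and blebbistatin 10 μM as positive controls. Stained 10 min with FDA 6 μM, Hoechst 33342 10 μM and PI 4 μM, then imaged; N/C counted excluding PI-positive nuclei. Triplicate wells, ≥2 experiments, ≥600 cells per well.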

[2] = Inhibition of full length chicken phosphorylated myosin 2 smooth muscle isoform derived from gizzard ATPase activity assessed as reduction in steady-state rabbit F-actin-activated Mg2+ ATPase activity incubated for 6 to 24 mins in presence of ATPase buffer at 7.0 containing Mgcl2 and ATP by fluorescence-based assay; type: tissue-based, Gallus gallus
[3] = Selectivity index, ratio of IC50 for inhibition of full length bovine cardiac muscle myosin II ATPase activity to IC50 for inhibition of full length rabbit skeletal muscle myosin II ATPase activity
[4] = Inhibition of full length bovine Myosin-2 cardiac muscle isoform from left ventricle ATPase activity assessed as reduction in steady-state rabbit F-actin-activated Mg2+ ATPase activity incubated for 6 to 24 mins in presence of ATPase buffer at 7.0 containing Mgcl2 and ATP by fluorescence-based assay; set-up: species or system Bos taurus, Heart left ventricle
[5] = test system: COS-7; assay: Cytotoxicity against Green monkey COS-7 cells assessed as reduction in cell viability incubated for 24 hrs by MTT assay; type: toxicity, cell-based; conditions: chlorocebus aethiops, cos-7, 24 h
Summary of the method: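 COS-7 cells seeded at 2.5 × 10^4 per well, grown 24 h at 37 °C in 5% CO2, then treated 24 h with 20, 40, 100 or 200 μM compound in media with 1% DMSO (4 wells each). MTT 1.2 mM in PBS for 2 h in the dark, lysis in 0.1% NP-40/isopropanol with HCl, A564 read; CC50 and CC90 taken as concentrations giving 50% and 90% loss of viability.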

[6] = Inhibition of full length rabbit myosin 2 skeletal muscle isoform derived from Psoas muscle ATPase activity assessed as reduction in steady-state rabbit F-actin-activated Mg2+ ATPase activity incubated for 6 to 24 mins in presence of ATPase buffer at 7.0 containing Mgcl2 and ATP by fluorescence-based assay; type: tissue-based, Oryctolagus cuniculus
[7] = Kinetic solubility of the compound in 2.5% DMSO/PBS at pH 7.4 incubated for 1 hrs by nephelometry; type: physicochemical; conditions: for solubility kinetic at 1 h: 2.5% DMSO/PBS, pH 7.4, read-out: Kinetic_solubility; for Kinetic_solubility: buffer, pH 7.4, 1 h
Summary of the method: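 DMSO stock (20 mM) added to PBS pH 7.4, then serially diluted in quadruplicate at a constant 2.5% DMSO. Plates shaken 2 min, incubated 1 h at 37 °C, shaken 3 min, and turbidity read by nephelometry; average blank subtracted.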

## C/C(=N\Cc1ccccc1)c1c(O)c2ccccc2n(C)c1=O
[1]
  inhibition: inactive
[2]
  IC50: ≥ 100 µM

## C/C(=N\OCc1ccccc1)c1c(O)c2ccccc2oc1=O
[1]
  inhibition: inactive
[2]
  IC50: ≥ 100 µM

## Cc1ccc2c(c1)C(=O)[C@]1(O)CCN(c3ccccc3)C1=N2
[1]
  inhibition: inactive
[2]
  IC50: ≥ 100 µM

## C/C(=N\Cc1cccc(C)c1)c1c(O)c2ccccc2oc1=O
[1]
  inhibition: inactive
[2]
  IC50: ≥ 100 µM

## CCC/N=C(\C)c1c(O)c2ccccc2oc1=O
[1]
  inhibition: inactive
[2]
  IC50: ≥ 100 µM

## C/C(=N\C(C)C)c1c(O)c2ccccc2[nH]c1=O
[1]
  inhibition: inactive
[2]
  IC50: ≥ 100 µM

## CCCCC/N=C(\C)c1c(O)c2cc([N+](=O)[O-])ccc2oc1=O
[1]
  inhibition: inactive
[2]
  IC50: ≥ 100 µM

## COc1cccc(C/N=C(\C)c2c(O)c3ccccc3oc2=O)c1
[3]
  Ratio IC50: 0.5
[1]
  inhibition: inactive
[4]
  IC50: 4.4 µM
[5]
  CC10: 39 µM
  CC50: > 200 µM
[2]
  IC50: ≥ 100 µM
[6]
  IC50: 9.1 µM

## C/C(=N\Cc1ccncc1)c1c(O)c2ccccc2oc1=O
[7]
  solubility kinetic at 1 h: > 400 µM
[1]
  inhibition: inactive
[2]
  IC50: ≥ 100 µM

## C/C(=N\Nc1ccccc1)c1c(O)c2ccccc2oc1=O
[1]
  inhibition: inactive
[2]
  IC50: ≥ 100 µM

## COCCC/N=C(\C)c1c(O)c2ccccc2oc1=O
[3]
  Ratio IC50: 3.5
[1]
  inhibition: inactive
[4]
  IC50: 38 µM
[5]
  CC10: 339 µM
  CC50: > 1000 µM
[2]
  IC50: ≥ 100 µM
[6]
  IC50: 11 µM

## C/C(=N\Cc1ccc(C)cc1)c1c(O)c2ccccc2oc1=O
[1]
  inhibition: inactive
[2]
  IC50: ≥ 100 µM

## C/C(=N\CCCOCc1ccc2c(c1)OCO2)c1c(O)c2ccccc2oc1=O
[7]
  Kinetic_solubility: 122 µM
[1]
  inhibition: inactive
[4]
  IC50: ≥ 100 µM
[5]
  CC10: 110 µM
  CC50: > 200 µM
[2]
  IC50: ≥ 100 µM
[6]
  IC50: 29 µM

## C/C(=N\CC(C)C)c1c(O)c2ccccc2[nH]c1=O
[1]
  inhibition: inactive
[2]
  IC50: ≥ 100 µM

## COCC/N=C(\C)c1c(O)c2ccccc2oc1=O
[3]
  Ratio IC50: 0.6
[1]
  inhibition: inactive
[4]
  IC50: 52 µM
[5]
  CC10: 286 µM
  CC50: > 200 µM
[2]
  IC50: ≥ 100 µM
[6]
  IC50: 90 µM

## C/C(=N\Cc1ccccn1)c1c(O)c2ccccc2oc1=O
[1]
  inhibition: inactive
[2]
  IC50: ≥ 100 µM

## CCC/N=C(\C)c1c(O)c2ccccc2[nH]c1=O
[1]
  inhibition: inactive
[2]
  IC50: ≥ 100 µM

## C/C(=N\Cc1ccccc1)c1c(O)c2ccccc2[nH]c1=O
[1]
  inhibition: inactive
[2]
  IC50: ≥ 100 µM

## CCC(C)/N=C(\C)c1c(O)c2ccccc2[nH]c1=O (stereo unspecified)
[1]
  inhibition: inactive
[2]
  IC50: ≥ 100 µM

## CCOCCC/N=C/c1c(O)c2ccccc2oc1=O
[3]
  Ratio IC50: > 30
[1]
  inhibition: inactive
[4]
  IC50: ≥ 100 µM
[5]
  CC10: 135 µM
  CC50: > 1000 µM
[2]
  IC50: ≥ 100 µM
[6]
  IC50: 3.3 µM

## C/C(=N\C(C)C)c1c(O)c2ccccc2oc1=O
[1]
  inhibition: inactive
[2]
  IC50: ≥ 100 µM

## COc1ccc(C/N=C(\C)c2c(O)c3ccccc3oc2=O)cc1
[3]
  Ratio IC50: 3.4
[1]
  inhibition: inactive
[4]
  IC50: 5.4 µM
[5]
  CC10: 36 µM
  CC50: > 200 µM
[2]
  IC50: ≥ 100 µM
[6]
  IC50: 1.6 µM

## C/C(=N\CC1CCCCC1)c1c(O)c2ccccc2[nH]c1=O
[1]
  inhibition: inactive
[2]
  IC50: ≥ 100 µM

## CCOCC/N=C(\C)c1c(O)c2ccccc2oc1=O
[3]
  Ratio IC50: 1.3
[1]
  inhibition: inactive
[4]
  IC50: 24 µM
[5]
  CC10: 184 µM
  CC50: > 1000 µM
[2]
  IC50: ≥ 100 µM
[6]
  IC50: 19 µM

## Cc1ccc2c(c1)C(=O)[C@]1(O)CCN(c3ccc(N)cc3)C1=N2
[2]
  IC50: ≥ 100 µM

## C/C(=N\CCO)c1c(O)c2ccccc2oc1=O
[1]
  inhibition: inactive
[2]
  IC50: ≥ 100 µM

## C/C(=N\Cc1cccnc1)c1c(O)c2ccccc2oc1=O
[1]
  inhibition: inactive
[2]
  IC50: ≥ 100 µM

## CCCCN(CCC/N=C(\C)c1c(O)c2ccccc2oc1=O)Cc1cccc(OC)c1
[1]
  inhibition: inactive
[4]
  IC50: ≥ 100 µM
[2]
  IC50: ≥ 100 µM
[6]
  IC50: ≥ 100 µM

## C/C(=N\Cc1ccccc1C)c1c(O)c2ccccc2oc1=O
[1]
  inhibition: inactive
[2]
  IC50: ≥ 100 µM

## COc1cc(/C=C/C(=O)c2c(O)c3ccccc3oc2=O)ccc1O
[1]
  inhibition: inactive
[4]
  IC50: ≥ 100 µM
[2]
  IC50: ≥ 100 µM
[6]
  IC50: ≥ 100 µM

## CCC/C(=N\Cc1ccccc1)c1c(O)c2ccccc2oc1=O
[1]
  inhibition: inactive
[2]
  IC50: ≥ 100 µM

## CCCCCC/N=C(\C)c1c(O)c2ccccc2oc1=O
[1]
  inhibition: inactive
[2]
  IC50: ≥ 100 µM

## CCC(C)/N=C(\C)c1c(O)c2ccccc2oc1=O (stereo unspecified)
[1]
  inhibition: inactive
[2]
  IC50: ≥ 100 µM

## CCCC/N=C(\C)C1C(=O)Oc2ccccc2C1=O (stereo unspecified)
[7]
  solubility kinetic at 1 h: 607 µM (≈ 157 µg/mL)
[1]
  inhibition: inactive
[2]
  IC50: ≥ 100 µM

## CCCCC/N=C(\C)c1c(O)c2ccccc2[nH]c1=O
[1]
  inhibition: inactive
[2]
  IC50: ≥ 100 µM

## CCCC/N=C(\C)c1c(O)c2ccccc2[nH]c1=O
[1]
  inhibition: inactive
[2]
  IC50: ≥ 100 µM

## C/N=C(\C)C1C(=O)Oc2ccccc2C1=O (stereo unspecified)
[1]
  inhibition: inactive
[2]
  IC50: ≥ 100 µM

## CC/N=C(\C)C1C(=O)Oc2ccccc2C1=O (stereo unspecified)
[1]
  inhibition: inactive
[2]
  IC50: ≥ 100 µM

## C/C(=N\Cc1ccccc1)c1c(O)c2cc([N+](=O)[O-])ccc2oc1=O
[1]
  inhibition: inactive
[2]
  IC50: ≥ 100 µM

## CC/C(=N\Cc1ccccc1)c1c(O)c2ccccc2oc1=O
[1]
  inhibition: inactive
[2]
  IC50: ≥ 100 µM

## C/C(=N\CCO)c1c(O)c2ccccc2[nH]c1=O
[1]
  inhibition: inactive
[2]
  IC50: ≥ 100 µM

## COCCOCCOCCC/N=C(\C)c1c(O)c2ccccc2oc1=O
[1]
  inhibition: inactive
[4]
  IC50: ≥ 100 µM
[2]
  IC50: ≥ 100 µM
[6]
  IC50: ≥ 100 µM

## C/C(=N\CCCO)c1c(O)c2ccccc2oc1=O
[1]
  inhibition: inactive
[2]
  IC50: ≥ 100 µM

## COc1ccc(COCCC/N=C(\C)c2c(O)c3ccccc3oc2=O)cc1
[7]
  Kinetic_solubility: 103 µM
[1]
  inhibition: inactive
[4]
  IC50: ≥ 100 µM
[5]
  CC10: 46 µM
  CC50: > 200 µM
[2]
  IC50: ≥ 100 µM
[6]
  IC50: 50 µM

## C/C(=N\CC(C)C)c1c(O)c2ccccc2oc1=O
[1]
  inhibition: inactive
[2]
  IC50: ≥ 100 µM

## CCCCC/N=C(\C)c1c(O)c2ccccc2oc1=O
[1]
  inhibition: inactive
[2]
  IC50: ≥ 100 µM

## CC(=N)C1C(=O)Oc2ccccc2C1=O (stereo unspecified)
[1]
  inhibition: inactive
[2]
  IC50: ≥ 100 µM
